Converted amounts (≈) assume the structure as drawn. The source made the active and inactive calls. The rule behind the calls is not given here.
Key:
Bacillus cereus = assay: Antibacterial activity against Bacillus cereus ATCC 11778 after 24 hrs by broth microdilution method; assay type: functional; settings: ATCC 11778, 24 h
Procedure, shortened: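 MIC by CLSI broth microdilution in cation-adjusted Mueller–Hinton broth, tubes. Compounds in H2O or DMF, diluted in PBS to 1000 μg/mL stocks, then serial 2-fold dilutions (final DMF 2.5%). Inoculum ~5×10^5 CFU/mL from TSA plates grown 35 °C 20 h. Incubation 35 °C 24 h; MIC = no visible growth vs control. Biological replicates.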

Staphylococcus aureus [1] = assay: Antibacterial activity against methicillin-resistant Staphylococcus aureus DM 21455 after 24 hrs by broth microdilution method; assay type: functional; settings: DM 21455, 24 h
Procedure, shortened: (§1)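 Broth microdilution per CLSI in cation-adjusted Mueller−Hinton broth, in tubes. Compounds dissolved in H2O or DMF, then diluted in PBS to 1000 μg/mL stocks. Serial 2-fold dilutions were made, with final DMF 2.5%. Organisms were grown on TSA at 35 °C for 20 h and adjusted to ~5× 10^5 CFU/mL. Tubes were incubated at 35 °C for 24 h. MIC was the lowest concentration with no visible growth versus control. Biological replicates.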

Staphylococcus aureus [2] = assay: Antibacterial activity against Staphylococcus aureus DM4001R after 24 hrs by broth microdilution method; assay type: functional; procedure, shortened: as §1
Staphylococcus aureus [3] = assay: Antibacterial activity against methicillin-resistant Staphylococcus aureus DM 9808R after 24 hrs by broth microdilution method; assay type: functional; procedure, shortened: as §1
Staphylococcus aureus [4] = assay: Antibacterial activity against methicillin-resistant Staphylococcus aureus ATCC 43300 after 24 hrs by broth microdilution method; assay type: functional; settings: ATCC 43300, 24 h; procedure, shortened: as §1
Staphylococcus aureus [5] = assay: Antibacterial activity against methicillin-sensitive Staphylococcus aureus DM4299 after 24 hrs by broth microdilution method; assay type: functional; settings: DM4299, 24 h; procedure, shortened: as §1
Staphylococcus aureus [6] = assay: Antibacterial activity against methicillin-resistant Staphylococcus aureus ATCC 700699 after 24 hrs by broth microdilution method; assay type: functional; settings: ATCC 700699, 24 h; procedure, shortened: as §1
Staphylococcus aureus [7] = assay: Antibacterial activity against methicillin-sensitive Staphylococcus aureus ATCC 29737 after 24 hrs by broth microdilution method; assay type: functional; settings: ATCC 29737, 24 h; procedure, shortened: as §1
Staphylococcus aureus [8] = assay: Antibacterial activity against methicillin-sensitive Staphylococcus aureus DM4583R after 24 hrs by broth microdilution method; assay type: functional; procedure, shortened: as §1
Staphylococcus aureus [9] = assay: Antibacterial activity against methicillin-resistant Staphylococcus aureus DB68004 after 24 hrs by broth microdilution method; assay type: functional; settings: DB68004, 24 h; procedure, shortened: as §1
Staphylococcus aureus [10] = assay: Antibacterial activity against methicillin-sensitive Staphylococcus aureus DM4400R after 24 hrs by broth microdilution method; assay type: functional; procedure, shortened: as §1
[11] = Ratio of HC50 for New Zealand white rabbit RBC to MIC for methicillin-sensitive Staphylococcus aureus DM4583R
Procedure, shortened: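 HC50 measured on fresh New Zealand white rabbit RBCs, washed three times in PBS, at 4% v/v final. Cells were incubated with 2-fold serial dilutions (DMF final 0.5%) at 37 °C for 1 h, then centrifuged. Supernatant absorbance was read at 576 nm, with PBS as 0% and 2% Triton X-100 as 100% lysis. HC50 is the concentration lysing 50% of cells, divided by MIC from broth microdilution.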

Staphylococcus aureus [12] = assay: Antibacterial activity against methicillin-sensitive Staphylococcus aureus ATCC 6538 after 24 hrs by broth microdilution method; assay type: functional; settings: ATCC 6538, 24 h; procedure, shortened: as §1
Staphylococcus aureus [13] = assay: Antibacterial activity against methicillin-resistant Staphylococcus aureus BAA-38 after 24 hrs by broth microdilution method; assay type: functional; settings: BAA-38, 24 h; procedure, shortened: as §1
Staphylococcus aureus [14] = assay: Antibacterial activity against methicillin-resistant Staphylococcus aureus DB6506 after 24 hrs by broth microdilution method; assay type: functional; settings: DB6506, 24 h; procedure, shortened: as §1
Staphylococcus aureus [15] = assay: Antibacterial activity against methicillin-sensitive Staphylococcus aureus ATCC 29213 after 24 hrs by broth microdilution method; assay type: functional; settings: ATCC 29213, 24 h; procedure, shortened: as §1
Staphylococcus aureus [16] = assay: Antibacterial activity against methicillin-resistant Staphylococcus aureus DB57964 after 24 hrs by broth microdilution method; assay type: functional; settings: DB57964, 24 h; procedure, shortened: as §1
Staphylococcus aureus [17] = assay: Antibacterial activity against Staphylococcus aureus ATCC 29213 infected in C57BL6 mouse keratitis model assessed as log reduction in bacterial burden at 0.5 % administered 4 times daily at 2 hrs interval for 1 day; assay type: functional
Procedure, shortened: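 C57BL6 mice, 6–8 weeks, 20–30 g, four per group, anesthetized with ketamine/xylazine. Right cornea scratched (three 1 mm cuts), 10 μL of 6×10^8 CFU/mL S. aureus ATCC 29213 in PBS applied topically. From day 1, 0.5% drug in PBS (12 mM, pH 7.2) given 4 times at 2 h intervals. Corneas homogenized in 0.9% NaCl/0.25% BSA, diluted, plated in duplicate on TSA, 48 h at 35 °C.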

Lipid bilayer = assay: Membrane permeabilization activity in DOPE/DOPG large unilamellar liposomes assessed as leakage of calcein at 1:4 to 1:8 compound to lipid ratio by fluorescence assay
Staphylococcus aureus [18] = assay: Induction of plasma membrane permeability in methicillin-resistant Staphylococcus aureus DM9808R assessed as increase in fluorescence intensity at 12.5 ug/ml measured every 1 sec for 50 mins by SYTOX green dye based fluorimetric assay; assay type: functional
Procedure, shortened: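 Exponential-phase MRSA DM9808R grown on TSA, washed twice and resuspended in PBS (10 mM, pH 7) to OD600 0.2. Cells were loaded with 0.3 μM SYTOX Green in the dark until fluorescence stabilized. Test samples were then added (final DMF 0.5%). Fluorescence at ex 504/em 523 nm was recorded every 1 s for 50 min. Biological replicates.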

Staphylococcus aureus [19] = assay: Ratio of MIC for Staphylococcus aureus ATCC 29213 after […] passages to MIC for Staphylococcus aureus ATCC 29213; assay type: functional
Procedure, shortened: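 Serial passage. Initial MIC was determined against S. aureus ATCC29213 by broth microdilution. Bacteria from duplicate tubes at 0.5× MIC were diluted to ~5 × 10^5 CFU/mL for the next MIC round. Each round was incubated at 35 °C for 24 h and the fold increase in MIC recorded. Gatifloxacin and norfloxacin served as comparators. Repeated for 17 passages, biological replicates.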

COc1ccc(-c2oc3c(CC=C(C)C)c(OCC(=O)N[C@@H](CCCNC(=N)N)C(=O)OC(C)(C)C)cc(O)c3c(=O)c2OCC(=O)N[C@@H](CCCNC(=N)N)C(=O)OC(C)(C)C)cc1
MIC (Bacillus cereus): 3.4 µM
MIC (Staphylococcus aureus [1]): 6.8 µM
MIC (Staphylococcus aureus [2]): 3.4 µM
MIC (Staphylococcus aureus [3]): 3.4 µM

H-GIGKFLKKAKKFGKAFVKILKK-OH
MIC (Staphylococcus aureus [4]): 16 to 64 µg/mL
MIC (Staphylococcus aureus [5]): 16 to 64 µg/mL
MIC (Staphylococcus aureus [6]): 16 to 64 µg/mL
MIC (Staphylococcus aureus [7]): 16 to 64 µg/mL
MIC (Staphylococcus aureus [8]): 16 to 64 µg/mL
MIC (Staphylococcus aureus [9]): 16 to 64 µg/mL
MIC (Staphylococcus aureus [10]): 16 to 64 µg/mL
Ratio [11]: 2 to 8
MIC (Staphylococcus aureus [12]): 16 to 64 µg/mL
MIC (Staphylococcus aureus [13]): 16 to 64 µg/mL
MIC (Staphylococcus aureus [14]): 16 to 64 µg/mL
MIC (Staphylococcus aureus [15]): 16 to 64 µg/mL
MIC (Staphylococcus aureus [16]): 16 to 64 µg/mL

CCN(CC)CCCCCCCCOc1cc(O)c2c(=O)c(OCCCCCCCCN(CC)CC)c(-c3ccc(OC)cc3)oc2c1CC=C(C)C
MIC (Bacillus cereus): > 50 µg/mL
MIC (Staphylococcus aureus [1]): > 50 µg/mL
MIC (Staphylococcus aureus [2]): > 50 µg/mL
MIC (Staphylococcus aureus [3]): > 50 µg/mL

COC(=O)[C@H](CCCNC(=N)N)NC(=O)[C@H](CCCNC(=N)N)NC(=O)COc1cc(O)c2c(=O)c(OCC(=O)N[C@@H](CCCNC(=N)N)C(=O)N[C@@H](CCCNC(=N)N)C(=O)OC)c(-c3ccc(OC)cc3)oc2c1CC=C(C)C
MIC (Bacillus cereus): 11 µM
MIC (Staphylococcus aureus [1]): 11 µM
MIC (Staphylococcus aureus [2]): 5.5 µM
MIC (Staphylococcus aureus [3]): 5.5 µM

COc1ccc(-c2oc3c(CC=C(C)C)c(OCCCCN(C)C)cc(O)c3c(=O)c2OCCCCN(C)C)cc1
MIC (Bacillus cereus): 25 µg/mL
MIC (Staphylococcus aureus [1]): 12.5 µg/mL
MIC (Staphylococcus aureus [2]): 25 µg/mL
MIC (Staphylococcus aureus [3]): 12.5 µg/mL

C[C@H]1COc2c(N3CCN(C)CC3)c(F)cc3c(=O)c(C(=O)O)cn1c23
Activity (Staphylococcus aureus [17]): Active

CCN(CC)CCCCOc1cc(O)c2c(=O)c(OCCCCN(CC)CC)c(-c3ccc(OC)cc3)oc2c1CC=C(C)C
MIC (Bacillus cereus): 6.25 µg/mL
MIC (Staphylococcus aureus [1]): 12.5 µg/mL
MIC (Staphylococcus aureus [2]): 25 µg/mL
MIC (Staphylococcus aureus [3]): 12.5 µg/mL

COC(=O)[C@H](CCCCN)NC(=O)COc1cc(O)c2c(=O)c(OCC(=O)N[C@@H](CCCCN)C(=O)OC)c(-c3ccc(OC)cc3)oc2c1CC=C(C)C
MIC (Bacillus cereus): 32.5 µM
MIC (Staphylococcus aureus [1]): 32.5 µM
MIC (Staphylococcus aureus [2]): 32.5 µM
MIC (Staphylococcus aureus [3]): 32.5 µM
Activity (Lipid bilayer): 30%
Activity (Staphylococcus aureus [18]): Active

COc1c(N2CCNC(C)C2)c(F)cc2c(=O)c(C(=O)O)cn(C3CC3)c12 (centres undefined) [GATIFLOXACIN]
Ratio (Staphylococcus aureus [19]): 64

N=C(N)NCCCCC(=O)Nc1cc(C(F)(F)F)cc(NC(=O)c2cc(C(=O)Nc3cc(C(F)(F)F)cc(NC(=O)CCCCNC(=N)N)c3O[C@@H]3CCNC3)ncn2)c1O[C@@H]1CCNC1 [BRILACIDIN]
MIC (Staphylococcus aureus [4]): 1 µg/mL (≈ 1.07 µM)
MIC (Staphylococcus aureus [5]): 1 µg/mL (≈ 1.07 µM)
MIC (Staphylococcus aureus [6]): 1 µg/mL (≈ 1.07 µM)
MIC (Staphylococcus aureus [7]): 1 µg/mL (≈ 1.07 µM)
MIC (Staphylococcus aureus [8]): 1 µg/mL (≈ 1.07 µM)
MIC (Staphylococcus aureus [9]): 1 µg/mL (≈ 1.07 µM)
MIC (Staphylococcus aureus [10]): 1 µg/mL (≈ 1.07 µM)
Ratio [11]: 558
MIC (Staphylococcus aureus [12]): 1 µg/mL (≈ 1.07 µM)
MIC (Staphylococcus aureus [13]): 1 µg/mL (≈ 1.07 µM)
MIC (Staphylococcus aureus [14]): 1 µg/mL (≈ 1.07 µM)
MIC (Staphylococcus aureus [15]): 1 µg/mL (≈ 1.07 µM)
MIC (Staphylococcus aureus [16]): 1 µg/mL (≈ 1.07 µM)

Reference: ChEMBL document CHEMBL4011638, “Semisynthetic Flavone-Derived Antimicrobials with Therapeutic Potential against Methicillin-Resistant Staphylococcus aureus (MRSA)” (J Med Chem, 2017)
